Measured values from ChEMBL document CHEMBL4376814, “Novel cyclin-dependent kinase 9 (CDK9) inhibitor with suppression of cancer stemness activity against non-small-cell lung cancer” (Eur J Med Chem, 2019).
Calls of active or inactive are those of the source. The rule behind the calls is not given here.

Experiments:
[1] = molecular target: Mitogen-activated protein kinase kinase kinase kinase 4 (Homo sapiens) (UniProt O95819); assay: Inhibition of recombinant human MAP4K4 (1 to 328 residues) at 1 uM using RLGRDKYKTLRQIRQ as substrate measured after 40 mins in presence of [gamma33P]ATP by scintillation counting method relative to control
[2] = Half life in Beagle dog liver microsomes at 2 uM in presence of NADPH measured up to 1 hr by HPLC analysis; type: ADME, Canis lupus familiaris, Microsome
How it was run: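 Drug at 2 µM incubated at 37 °C with male liver microsomes at 1 mg/mL, in 0.1 M phosphate buffer pH 7.4 with MgCl2. After 5 min preincubation, reaction started with NADPH. Samples (n=3) taken at 0, 10, 20, 30, 45 and 60 min, quenched with ice-cold acetonitrile, spun, and analysed by HPLC. t1/2 derived from the fitted rate constant k.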

[3] = molecular target: Proto-oncogene tyrosine-protein kinase Src (Homo sapiens) (UniProt P12931); assay: Inhibition of human Src (1 to 530 residues) at 1 uM using GGEEEEYFELVKKKK as substrate measured after 40 mins in presence of [gamma33P]ATP by scintillation counting method relative to control
How it was run: (§1)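 Percent inhibition of kinase activity at a single compound concentration, measured by the outsourced Eurofins KinaseProfiler panel. Values are the mean of two independent experiments.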

[4] = molecular target: Serine/threonine-protein kinase 3 (Homo sapiens) (UniProt Q13188); assay: Inhibition of recombinant human MST2 (2 to end residues) at 1 uM using myelin basic protein as substrate measured after 40 mins in presence of [gamma33P]ATP by scintillation counting method relative to control
A549 = assay: Down regulation of CDK9 expression in human A549 cells at 0.25 to 1 uM after 24 hrs by Western blot analysis; type: functional, cell-based
How it was run: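 A549 and H1299 cells treated for 24 h with serial dilutions alongside a DMSO control. Protein extracts resolved and immunoblotted.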

[5] = Half life in Sprague-Dawley rat liver microsomes at 2 uM in presence of NADPH measured up to 1 hr by HPLC analysis; type: ADME, Microsome
How it was run: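 Compound at 2 μM incubated at 37 °C with liver microsomes (1 mg/mL), 3 mM MgCl2 and 0.1 M phosphate buffer pH 7.4; 5 min preincubation, then started with 3 mM NADPH. Aliquots (n = 3) at 0, 10, 20, 30, 45, 60 min quenched with ice-cold acetonitrile, centrifuged, supernatant by HPLC. t1/2 from linear-regression kinetic constant k.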

Homo sapiens [6] = species on record: Homo sapiens; assay: Inhibition of recombinant human Plk4 S34T mutant (1 to 273 residues) at 1 uM using casein as substrate measured after 120 mins in presence of [gamma33P]ATP by scintillation counting method relative to control
[7] = system: Mitogen-activated protein kinase 14 (Homo sapiens), Q16539 [T106M]; assay: Inhibition of recombinant full-length human SAPK2a T106M mutant at 1 uM using myelin basic protein as substrate measured after 40 mins in presence of [gamma33P]ATP by scintillation counting method relative to control
[8] = molecular target: Calcium/calmodulin-dependent protein kinase type II subunit delta (Homo sapiens) (UniProt Q13557); assay: Inhibition of recombinant full-length human CaMK2delta at 1 uM using calmodulin as substrate measured after 40 mins in presence of [gamma33P]ATP by scintillation counting method relative to control
Homo sapiens [9] = species on record: Homo sapiens; assay: Inhibition of recombinant full-length human PI3K p110delta/p85alpha N253S mutant at 1 uM using phosphatidylinositol-4, 5-bisphosphate as substrate measured after 40 mins by fluorescence assay relative to control
[10] = system: PI3-kinase p110-alpha/p85-alpha (Homo sapiens), P27986+P42336 [E545K]; assay: Inhibition of recombinant full-length human PI3K p110alpha/p85alpha E545K mutant at 1 uM using phosphatidylinositol-4, 5-bisphosphate as substrate measured after 40 mins by HTRF assay relative to control; type: protein-complex assay
[11] = molecular target: Ephrin type-A receptor 7 (Homo sapiens) (UniProt Q15375); assay: Inhibition of recombinant human EphA7 (613 to 909 residues) at 1 uM using KTFCGTPEYLAPEVRREPRILSEEEQEMFRDFDYIADWC as substrate measured after 40 mins in presence of [gamma33P]ATP by scintillation counting method relative to control
[12] = molecular target: Platelet-derived growth factor receptor alpha (Homo sapiens) (UniProt P16234); assay: Inhibition of recombinant human PDGFRalpha (550 to end residues) at 1 uM using poly[Glu:Tyr] (4:1) as substrate measured after 40 mins in presence of [gamma33P]ATP by scintillation counting method relative to control
[13] = molecular target: Dual specificity mitogen-activated protein kinase kinase 3 (Homo sapiens) (UniProt P46734); assay: Inhibition of human MKK3 at 1 uM by radiometric method relative to control; how it was run: as §1
[14] = molecular target: Serine/threonine-protein kinase VRK1 (Homo sapiens) (UniProt Q99986); assay: Inhibition of human VRK1 at 1 uM by radiometric method relative to control
[15] = system: Tyrosine-protein kinase Blk (Homo sapiens), P51451 [UNDEFINED MUTATION]; assay: Inhibition of full-length recombinant human BLK M287V mutant at 1 uM using poly(Glu, Tyr) 4:1 as substrate measured after 40 mins in presence of [gamma33P]ATP by scintillation counting method relative to control; how it was run: as §1
[16] = molecular target: Serine/threonine-protein kinase DCLK2 (Homo sapiens) (UniProt Q8N568); assay: Inhibition of recombinant human DCAMKL2 (376 to end residues) at 1 uM using KKLNRTLSFAEPG as substrate measured after 40 mins in presence of [gamma33P]ATP by scintillation counting method relative to control
How it was run: (§2)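 Single-point inhibition at 1 µM was measured in the Eurofins KinaseProfiler panel. Values are the mean of two independent experiments.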

[17] = molecular target: Calcium/calmodulin-dependent protein kinase type 1 (Homo sapiens) (UniProt Q14012); assay: Inhibition of recombinant human CaMK1 (2 to end residues) at 1 uM using calmodulin as substrate measured after 40 mins in presence of [gamma33P]ATP by scintillation counting method relative to control
[18] = molecular target: 5'-AMP-activated protein kinase catalytic subunit alpha-1 (Homo sapiens) (UniProt Q13131); assay: Inhibition of full length recombinant human AMPK alpha1 at 1 uM using AMARAASAAALARRR as substrate measured after 40 mins in presence of [gamma33P]ATP by scintillation counting method relative to control; how it was run: as §2
NCI-H1299 = assay: Induction of apoptosis in human H1299 cells assessed as late apoptotic cells at 0.5 uM after 48 hrs by AnnexinV-FITC/PI staining-based flow cytometric analysis (reference value: 1.77%); type: functional
[19] = molecular target: Dual specificity mitogen-activated protein kinase kinase 6 (Homo sapiens) (UniProt P52564); assay: Inhibition of recombinant human MKK6 (4 to end residues) at 1 uM using unactive SAPK2a as substrate measured after 40 mins in presence of [gamma33P]ATP by scintillation counting method relative to control
Dual specificity mitogen-activated protein kinase kinase 6 (Homo sapiens), sequence (P52564 whole entry): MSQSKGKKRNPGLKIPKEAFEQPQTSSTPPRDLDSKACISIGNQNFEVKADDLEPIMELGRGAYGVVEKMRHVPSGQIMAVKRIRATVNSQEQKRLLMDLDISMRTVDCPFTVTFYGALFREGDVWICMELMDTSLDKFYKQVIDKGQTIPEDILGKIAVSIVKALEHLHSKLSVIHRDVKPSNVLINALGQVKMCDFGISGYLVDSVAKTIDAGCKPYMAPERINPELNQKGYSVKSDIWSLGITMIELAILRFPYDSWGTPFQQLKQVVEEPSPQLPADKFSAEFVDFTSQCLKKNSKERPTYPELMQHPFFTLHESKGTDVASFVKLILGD

Ephrin type-A receptor 7 (Homo sapiens), sequence (Q15375 28-998 limits assumed): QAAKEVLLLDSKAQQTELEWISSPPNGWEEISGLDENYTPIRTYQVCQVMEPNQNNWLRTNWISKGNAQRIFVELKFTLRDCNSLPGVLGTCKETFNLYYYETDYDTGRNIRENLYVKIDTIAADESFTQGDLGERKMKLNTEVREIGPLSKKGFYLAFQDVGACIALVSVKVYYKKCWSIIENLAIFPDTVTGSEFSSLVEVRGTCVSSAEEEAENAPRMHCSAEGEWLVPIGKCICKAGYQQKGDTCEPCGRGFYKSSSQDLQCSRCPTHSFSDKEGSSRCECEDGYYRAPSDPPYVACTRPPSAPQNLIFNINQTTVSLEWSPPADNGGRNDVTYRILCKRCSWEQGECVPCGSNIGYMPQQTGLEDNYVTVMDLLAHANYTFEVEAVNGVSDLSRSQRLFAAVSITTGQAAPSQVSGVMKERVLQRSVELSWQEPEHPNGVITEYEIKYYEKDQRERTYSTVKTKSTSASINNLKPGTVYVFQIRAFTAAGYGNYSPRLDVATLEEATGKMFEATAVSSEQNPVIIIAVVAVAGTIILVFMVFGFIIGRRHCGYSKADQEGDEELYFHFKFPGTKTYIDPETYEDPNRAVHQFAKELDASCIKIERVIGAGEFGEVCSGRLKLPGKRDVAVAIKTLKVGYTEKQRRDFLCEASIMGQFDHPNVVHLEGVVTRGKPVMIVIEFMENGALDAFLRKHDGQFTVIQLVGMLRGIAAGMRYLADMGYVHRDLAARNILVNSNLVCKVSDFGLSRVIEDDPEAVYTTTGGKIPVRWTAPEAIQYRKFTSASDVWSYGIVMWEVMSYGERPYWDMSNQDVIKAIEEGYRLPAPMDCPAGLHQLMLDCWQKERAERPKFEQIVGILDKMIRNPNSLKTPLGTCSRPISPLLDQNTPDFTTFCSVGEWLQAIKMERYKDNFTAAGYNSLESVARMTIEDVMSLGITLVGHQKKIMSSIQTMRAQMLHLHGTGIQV
Calcium/calmodulin-dependent protein kinase type II subunit delta (Homo sapiens), sequence (Q13557 whole entry): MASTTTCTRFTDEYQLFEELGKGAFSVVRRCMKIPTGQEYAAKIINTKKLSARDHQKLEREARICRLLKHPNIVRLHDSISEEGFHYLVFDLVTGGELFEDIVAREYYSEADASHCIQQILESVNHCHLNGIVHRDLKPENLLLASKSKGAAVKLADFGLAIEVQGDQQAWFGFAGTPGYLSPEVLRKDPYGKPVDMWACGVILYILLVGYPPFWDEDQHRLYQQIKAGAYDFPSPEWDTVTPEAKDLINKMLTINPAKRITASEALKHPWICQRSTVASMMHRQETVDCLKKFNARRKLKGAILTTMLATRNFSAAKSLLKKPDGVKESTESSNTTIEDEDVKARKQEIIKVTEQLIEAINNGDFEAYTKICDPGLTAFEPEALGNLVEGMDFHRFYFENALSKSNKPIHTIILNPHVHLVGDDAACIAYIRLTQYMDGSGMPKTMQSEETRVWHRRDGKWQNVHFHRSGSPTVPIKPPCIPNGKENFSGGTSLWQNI
Calcium/calmodulin-dependent protein kinase type 1 (Homo sapiens), sequence (Q14012 whole entry, looked up): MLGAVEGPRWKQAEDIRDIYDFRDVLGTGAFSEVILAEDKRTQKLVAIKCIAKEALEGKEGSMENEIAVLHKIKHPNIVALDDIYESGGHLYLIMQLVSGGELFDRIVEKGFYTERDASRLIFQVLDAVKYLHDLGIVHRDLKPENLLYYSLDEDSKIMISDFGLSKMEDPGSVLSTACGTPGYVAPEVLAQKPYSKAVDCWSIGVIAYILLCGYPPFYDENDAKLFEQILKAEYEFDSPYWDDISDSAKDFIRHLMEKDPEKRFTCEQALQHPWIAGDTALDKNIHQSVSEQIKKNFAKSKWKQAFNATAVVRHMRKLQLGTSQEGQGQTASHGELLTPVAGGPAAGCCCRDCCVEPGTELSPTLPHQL
Mitogen-activated protein kinase kinase kinase kinase 4 (Homo sapiens), sequence (O95819 2-1239 limits assumed): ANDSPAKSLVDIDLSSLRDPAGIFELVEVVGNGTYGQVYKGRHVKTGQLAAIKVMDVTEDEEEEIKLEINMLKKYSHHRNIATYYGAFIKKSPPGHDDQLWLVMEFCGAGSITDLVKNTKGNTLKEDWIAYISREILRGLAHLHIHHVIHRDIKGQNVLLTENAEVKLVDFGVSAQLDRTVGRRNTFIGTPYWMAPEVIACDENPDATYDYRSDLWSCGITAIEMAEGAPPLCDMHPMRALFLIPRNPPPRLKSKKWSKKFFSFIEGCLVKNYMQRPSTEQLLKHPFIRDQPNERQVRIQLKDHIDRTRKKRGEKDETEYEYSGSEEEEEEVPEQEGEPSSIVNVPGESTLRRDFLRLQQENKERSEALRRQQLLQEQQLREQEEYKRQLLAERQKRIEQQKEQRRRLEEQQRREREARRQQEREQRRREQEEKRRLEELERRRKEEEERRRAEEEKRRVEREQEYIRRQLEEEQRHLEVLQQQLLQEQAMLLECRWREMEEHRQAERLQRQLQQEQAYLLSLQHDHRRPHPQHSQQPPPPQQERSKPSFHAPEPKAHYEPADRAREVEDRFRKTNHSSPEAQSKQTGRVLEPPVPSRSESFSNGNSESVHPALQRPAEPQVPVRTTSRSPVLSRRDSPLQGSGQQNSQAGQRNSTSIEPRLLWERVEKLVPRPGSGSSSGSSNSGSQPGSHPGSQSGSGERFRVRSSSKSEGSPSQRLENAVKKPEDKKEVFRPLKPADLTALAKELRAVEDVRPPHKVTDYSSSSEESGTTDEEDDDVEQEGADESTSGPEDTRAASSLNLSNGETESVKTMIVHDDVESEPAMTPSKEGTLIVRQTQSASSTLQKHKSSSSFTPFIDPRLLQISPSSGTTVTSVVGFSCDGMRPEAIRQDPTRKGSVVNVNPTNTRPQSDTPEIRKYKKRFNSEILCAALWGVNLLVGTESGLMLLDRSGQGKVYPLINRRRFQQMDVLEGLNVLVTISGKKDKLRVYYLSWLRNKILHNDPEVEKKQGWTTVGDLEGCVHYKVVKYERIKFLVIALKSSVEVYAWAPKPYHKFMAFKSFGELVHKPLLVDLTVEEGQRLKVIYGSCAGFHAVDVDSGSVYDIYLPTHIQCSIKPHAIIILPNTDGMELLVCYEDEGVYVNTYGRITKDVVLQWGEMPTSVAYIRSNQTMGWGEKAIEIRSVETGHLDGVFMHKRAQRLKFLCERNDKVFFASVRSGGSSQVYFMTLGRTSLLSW
5'-AMP-activated protein kinase catalytic subunit alpha-1 (Homo sapiens), sequence (Q13131 whole entry, looked up): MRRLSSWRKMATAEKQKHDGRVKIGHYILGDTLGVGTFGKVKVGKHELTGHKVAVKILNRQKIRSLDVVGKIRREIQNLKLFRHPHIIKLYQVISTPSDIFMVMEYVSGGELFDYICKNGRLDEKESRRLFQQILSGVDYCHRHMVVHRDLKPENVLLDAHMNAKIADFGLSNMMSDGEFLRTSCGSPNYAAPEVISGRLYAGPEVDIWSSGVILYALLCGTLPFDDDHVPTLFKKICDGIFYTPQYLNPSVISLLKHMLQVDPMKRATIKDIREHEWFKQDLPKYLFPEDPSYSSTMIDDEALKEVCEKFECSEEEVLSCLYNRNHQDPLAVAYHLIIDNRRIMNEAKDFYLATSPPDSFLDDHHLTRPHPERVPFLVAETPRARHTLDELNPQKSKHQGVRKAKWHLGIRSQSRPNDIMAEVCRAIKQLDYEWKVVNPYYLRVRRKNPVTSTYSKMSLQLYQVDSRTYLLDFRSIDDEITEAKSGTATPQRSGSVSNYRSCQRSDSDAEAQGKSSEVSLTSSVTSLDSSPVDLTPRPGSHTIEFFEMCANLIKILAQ
Dual specificity mitogen-activated protein kinase kinase 3 (Homo sapiens), sequence (P46734 whole entry): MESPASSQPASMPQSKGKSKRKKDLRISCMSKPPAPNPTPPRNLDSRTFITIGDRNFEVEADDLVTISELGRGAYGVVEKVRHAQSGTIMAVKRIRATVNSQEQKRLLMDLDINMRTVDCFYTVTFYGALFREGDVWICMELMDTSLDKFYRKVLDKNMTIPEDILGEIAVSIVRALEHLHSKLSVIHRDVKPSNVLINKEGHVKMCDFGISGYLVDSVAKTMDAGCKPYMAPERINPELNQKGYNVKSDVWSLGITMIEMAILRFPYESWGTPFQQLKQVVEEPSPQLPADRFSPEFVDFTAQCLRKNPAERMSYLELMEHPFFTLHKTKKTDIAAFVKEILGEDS
Proto-oncogene tyrosine-protein kinase Src (Homo sapiens), sequence (P12931 2-536 limits assumed): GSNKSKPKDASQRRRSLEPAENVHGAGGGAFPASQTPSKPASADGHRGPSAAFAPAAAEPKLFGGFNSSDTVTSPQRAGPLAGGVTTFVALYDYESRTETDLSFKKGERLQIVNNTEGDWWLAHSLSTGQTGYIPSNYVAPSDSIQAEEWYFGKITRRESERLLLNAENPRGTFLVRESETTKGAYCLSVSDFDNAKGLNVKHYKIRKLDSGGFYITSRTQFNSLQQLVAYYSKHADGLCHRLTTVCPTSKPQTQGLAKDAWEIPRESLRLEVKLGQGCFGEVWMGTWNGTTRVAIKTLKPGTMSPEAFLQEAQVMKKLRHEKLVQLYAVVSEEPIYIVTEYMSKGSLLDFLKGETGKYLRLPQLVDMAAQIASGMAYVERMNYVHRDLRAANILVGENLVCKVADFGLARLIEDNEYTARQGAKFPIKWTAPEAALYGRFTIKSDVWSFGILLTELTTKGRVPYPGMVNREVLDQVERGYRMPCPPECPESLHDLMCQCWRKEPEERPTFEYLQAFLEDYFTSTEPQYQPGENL

**Q.** Which inhibition [1] does the source give for CN(C)C(=O)c1cc2cnc(Nc3ccc(NC(=O)CCCCCCCN=C=S)cc3)nc2n1C1CCCC1 here?
**A.** 16%

**Q.** And the half-life at 2 µM [2]?
**A.** 26.7 min

**Q.** And the inhibition [3]?
**A.** 36%

**Q.** And the inhibition [4]?
**A.** 43%

**Q.** And the Activity (A549)?
**A.** inactive

**Q.** What about the half-life at 2 µM [5] of the same molecule?
**A.** 40.8 min

**Q.** What about the inhibition (Homo sapiens [6]) of the same molecule?
**A.** 50%

**Q.** And the inhibition [7]?
**A.** 0%

**Q.** And the inhibition [8]?
**A.** 36%

**Q.** And the inhibition (Homo sapiens [9])?
**A.** 2%

**Q.** And the inhibition [10]?
**A.** 4%

**Q.** What about the inhibition [11] of the same molecule?
**A.** 6%

**Q.** And the inhibition [12]?
**A.** 7%

**Q.** What about the inhibition [13] of the same molecule?
**A.** 23%

**Q.** What about the inhibition [14] of the same molecule?
**A.** 0%

**Q.** And the inhibition [15]?
**A.** 45%

**Q.** And the inhibition [16]?
**A.** 1%

**Q.** What about the inhibition [17] of the same molecule?
**A.** 6%

**Q.** And the inhibition [18]?
**A.** 11%

**Q.** What about the Activity (NCI-H1299) of the same molecule?
**A.** 3.64%

**Q.** And the inhibition [19]?
**A.** 30%
